According to ChEMBL document CHEMBL4387700, “A novel, potent, and orally bioavailable thiazole HCV NS5A inhibitor for the treatment of hepatitis C virus” (Eur J Med Chem, 2019):

Experiment: Cytotoxicity against human HuH7 cells assessed as reduction in cell viability by MTS assay
Format: cell-based, Huh-7
Method in brief: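 Viability of Huh-7 cells was read by MTS assay.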
For `O=C(N[C@H](C(=O)N1CCC[C@H]1c1ncc(-c2ccc(-c3ccc(-c4cnc([C@@H]5CCCN5C(=O)[C@H](NC(=O)c5ccccn5)c5ccccc5)s4)cc3)cc2)s1)c1ccccc1)c1ccccn1`, the CC50 was greater than 50 µM.
For `CCN(CC)CCC(=O)N[C@@H](C(=O)N1CCC[C@H]1c1ncc(-c2ccc(-c3ccc(-c4cnc([C@@H]5CCCN5C(=O)[C@H](NC(=O)CCN(CC)CC)c5ccccc5)s4)cc3)cc2)s1)c1ccccc1`, the CC50 was greater than 50 µM.
Work on `O=C(Cc1ccccc1)N[C@H](C(=O)N1CCC[C@H]1c1ncc(-c2ccc(-c3ccc(-c4cnc([C@@H]5CCCN5C(=O)[C@H](NC(=O)Cc5ccccc5)c5ccccc5)s4)cc3)cc2)s1)c1ccccc1` yielded a CC50 greater than 50 µM.
Work on `CCCC(=O)N[C@@H](C(=O)N1CCC[C@H]1c1ncc(-c2ccc(-c3ccc(-c4cnc([C@@H]5CCCN5C(=O)[C@H](NC(=O)CCC)c5ccccc5)s4)cc3)cc2)s1)c1ccccc1` yielded a CC50 greater than 50 µM.
`CCC[C@H](NC(=O)OC)C(=O)N1CCC[C@H]1c1ncc(-c2ccc(-c3ccc(-c4cnc([C@@H]5CCCN5C(=O)[C@H](CCC)NC(=O)OC)s4)cc3)cc2)s1` showed a CC50 greater than 50 µM.
In the case of `CCCCC(=O)N[C@@H](C(=O)N1CCC[C@H]1c1ncc(-c2ccc(-c3ccc(-c4cnc([C@@H]5CCCN5C(=O)[C@H](NC(=O)CCCC)c5ccccc5)s4)cc3)cc2)s1)c1ccccc1`, the CC50 is reported as greater than 50 µM.
`O=C(N[C@@H](C(=O)N1CCC[C@H]1c1ncc(-c2ccc(-c3ccc(-c4cnc([C@@H]5CCCN5C(=O)[C@H](NC(=O)c5cccnc5)c5ccccc5)s4)cc3)cc2)s1)c1ccccc1)c1cccnc1` showed a CC50 greater than 50 µM.
Molecule `COC(=O)N[C@@H](C(=O)N1CCC[C@H]1c1ncc(-c2ccc(-c3ccc(-c4cnc([C@@H]5CCCN5C(=O)[C@H](NC(=O)OC)c5ccccc5)s4)cc3)cc2)s1)c1ccccc1` has a CC50 greater than 50 µM.
`CCCC(=O)N[C@H](C(=O)N1CCC[C@H]1c1ncc(-c2ccc(-c3ccc(-c4cnc([C@@H]5CCCN5C(=O)[C@H](NC(=O)CCC)c5ccccc5)s4)cc3)cc2)s1)c1ccccc1` gave a CC50 greater than 50 µM.
`COC(=O)N[C@H](C(=O)N1CCC[C@H]1c1ncc(-c2ccc(-c3ccc(-c4cnc([C@@H]5CCCN5C(=O)[C@@H](NC(=O)OC)C(C)C)s4)cc3)cc2)s1)C(C)C` gave a CC50 greater than 50 µM.
`O=C(N[C@H](C(=O)N1CCC[C@H]1c1ncc(-c2ccc(-c3ccc(-c4cnc([C@@H]5CCCN5C(=O)[C@H](NC(=O)N5CCCC5)c5ccccc5)s4)cc3)cc2)s1)c1ccccc1)N1CCCC1` showed a CC50 greater than 50 µM.
For `O=C(CCn1cccc1)N[C@@H](C(=O)N1CCC[C@H]1c1ncc(-c2ccc(-c3ccc(-c4cnc([C@@H]5CCCN5C(=O)[C@H](NC(=O)CCn5cccc5)c5ccccc5)s4)cc3)cc2)s1)c1ccccc1`, the CC50 was greater than 50 µM.
In the case of `O=C(N[C@@H](C(=O)N1CCC[C@H]1c1ncc(-c2ccc(-c3ccc(-c4cnc([C@@H]5CCCN5C(=O)[C@H](NC(=O)C5CCCCC5)c5ccccc5)s4)cc3)cc2)s1)c1ccccc1)C1CCCCC1`, the CC50 is reported as greater than 50 µM.
For `O=C(CCN1CCCC1)N[C@H](C(=O)N1CCC[C@H]1c1ncc(-c2ccc(-c3ccc(-c4cnc([C@@H]5CCCN5C(=O)[C@H](NC(=O)CCN5CCCC5)c5ccccc5)s4)cc3)cc2)s1)c1ccccc1`, the CC50 was greater than 50 µM.
In the case of `CS(=O)(=O)N[C@H](C(=O)N1CCC[C@H]1c1ncc(-c2ccc(-c3ccc(-c4cnc([C@@H]5CCCN5C(=O)[C@H](NS(C)(=O)=O)c5ccccc5)s4)cc3)cc2)s1)c1ccccc1`, the CC50 is reported as greater than 50 µM.
With `CC(=O)N[C@H](C(=O)N1CCC[C@H]1c1ncc(-c2ccc(-c3ccc(-c4cnc([C@@H]5CCCN5C(=O)[C@H](NC(C)=O)c5ccccc5)s4)cc3)cc2)s1)c1ccccc1` the CC50 was greater than 50 µM.
`O=C(CCN1CCOCC1)N[C@H](C(=O)N1CCC[C@H]1c1ncc(-c2ccc(-c3ccc(-c4cnc([C@@H]5CCCN5C(=O)[C@H](NC(=O)CCN5CCOCC5)c5ccccc5)s4)cc3)cc2)s1)c1ccccc1` gave a CC50 greater than 50 µM.
`O=C(N[C@@H](C(=O)N1CCC[C@H]1c1ncc(-c2ccc(-c3ccc(-c4cnc([C@@H]5CCCN5C(=O)[C@H](NC(=O)C5CCCC5)c5ccccc5)s4)cc3)cc2)s1)c1ccccc1)C1CCCC1` gave a CC50 greater than 50 µM.
For `CN1CCN(CCC(=O)N[C@@H](C(=O)N2CCC[C@H]2c2ncc(-c3ccc(-c4ccc(-c5cnc([C@@H]6CCCN6C(=O)[C@H](NC(=O)CCN6CCN(C)CC6)c6ccccc6)s5)cc4)cc3)s2)c2ccccc2)CC1`, the CC50 was greater than 50 µM.
For `CC(C)[C@H](NC(=O)Oc1ccccc1)C(=O)N1CCC[C@H]1c1ncc(-c2ccc(-c3ccc(-c4cnc([C@@H]5CCCN5C(=O)[C@@H](NC(=O)Oc5ccccc5)C(C)C)s4)cc3)cc2)s1`, the CC50 was greater than 50 µM.
Molecule `CCN(CC)CCC(=O)N[C@H](C(=O)N1CCC[C@H]1c1ncc(-c2ccc(-c3ccc(-c4cnc([C@@H]5CCCN5C(=O)[C@H](NC(=O)CCN(CC)CC)c5ccccc5)s4)cc3)cc2)s1)c1ccccc1` has a CC50 greater than 50 µM.
Molecule `CN(C)CCC(=O)N[C@@H](C(=O)N1CCC[C@H]1c1ncc(-c2ccc(-c3ccc(-c4cnc([C@@H]5CCCN5C(=O)[C@H](NC(=O)CCN(C)C)c5ccccc5)s4)cc3)cc2)s1)c1ccccc1` has a CC50 greater than 50 µM.
Work on `CS(=O)(=O)N[C@@H](C(=O)N1CCC[C@H]1c1ncc(-c2ccc(-c3ccc(-c4cnc([C@@H]5CCCN5C(=O)[C@H](NS(C)(=O)=O)c5ccccc5)s4)cc3)cc2)s1)c1ccccc1` yielded a CC50 greater than 50 µM.
In the case of `O=C(N[C@H](C(=O)N1CCC[C@H]1c1ncc(-c2ccc(-c3ccc(-c4cnc([C@@H]5CCCN5C(=O)[C@H](NC(=O)c5ccco5)c5ccccc5)s4)cc3)cc2)s1)c1ccccc1)c1ccco1`, the CC50 is reported as greater than 50 µM.
In the case of `O=C(N[C@H](C(=O)N1CCC[C@H]1c1ncc(-c2ccc(-c3ccc(-c4cnc([C@@H]5CCCN5C(=O)[C@H](NC(=O)c5ccncc5)c5ccccc5)s4)cc3)cc2)s1)c1ccccc1)c1ccncc1`, the CC50 is reported as greater than 50 µM.
For `CCC[C@@H](NC(=O)C1CC1)C(=O)N1CCC[C@H]1c1ncc(-c2ccc(-c3ccc(-c4cnc([C@@H]5CCCN5C(=O)[C@@H](CCC)NC(=O)C5CC5)s4)cc3)cc2)s1`, the CC50 was greater than 50 µM.
Molecule `CC[C@H](NC(=O)OC)C(=O)N1CCC[C@H]1c1ncc(-c2ccc(-c3ccc(-c4cnc([C@@H]5CCCN5C(=O)[C@H](CC)NC(=O)OC)s4)cc3)cc2)s1` has a CC50 greater than 50 µM.
`CC[C@@H](NC(=O)C1CC1)C(=O)N1CCC[C@H]1c1ncc(-c2ccc(-c3ccc(-c4cnc([C@@H]5CCCN5C(=O)[C@@H](CC)NC(=O)C5CC5)s4)cc3)cc2)s1` gave a CC50 greater than 50 µM.
For `CCCCCC(=O)N[C@H](C(=O)N1CCC[C@H]1c1ncc(-c2ccc(-c3ccc(-c4cnc([C@@H]5CCCN5C(=O)[C@H](NC(=O)CCCCC)c5ccccc5)s4)cc3)cc2)s1)c1ccccc1`, the CC50 was greater than 50 µM.
In the case of `COC(=O)N[C@H](C(=O)N1CCC[C@H]1c1ncc(-c2ccc(-c3ccc(-c4cnc([C@@H]5CCCN5C(=O)[C@@H](NC(=O)OC)c5ccccc5)s4)cc3)cc2)s1)c1ccccc1`, the CC50 is reported as greater than 50 µM.
`CC(C)(C)C(=O)N[C@@H](C(=O)N1CCC[C@H]1c1ncc(-c2ccc(-c3ccc(-c4cnc([C@@H]5CCCN5C(=O)[C@H](NC(=O)C(C)(C)C)c5ccccc5)s4)cc3)cc2)s1)c1ccccc1` gave a CC50 greater than 50 µM.
`O=C(N[C@H](C(=O)N1CCC[C@H]1c1ncc(-c2ccc(-c3ccc(-c4cnc([C@@H]5CCCN5C(=O)[C@H](NC(=O)C5CC5)c5ccccc5)s4)cc3)cc2)s1)c1ccccc1)C1CC1` showed a CC50 greater than 50 µM.
`O=C(N[C@@H](C(=O)N1CCC[C@H]1c1ncc(-c2ccc(-c3ccc(-c4cnc([C@@H]5CCCN5C(=O)[C@H](NC(=O)c5cccs5)c5ccccc5)s4)cc3)cc2)s1)c1ccccc1)c1cccs1` gave a CC50 greater than 50 µM.
`O=C(N[C@H](C(=O)N1CCC[C@H]1c1ncc(-c2ccc(-c3ccc(-c4cnc([C@@H]5CCCN5C(=O)[C@H](NC(=O)c5ccsc5)c5ccccc5)s4)cc3)cc2)s1)c1ccccc1)c1ccsc1` showed a CC50 greater than 50 µM.
